Measured values: ChEMBL document CHEMBL1134776, “Novel azo derivatives as prodrugs of 5-aminosalicylic acid and amino derivatives with potent platelet activating factor antagonist activity” (J Med Chem, 2001)

Assays:
Format in all cases: functional
[1] = organism: Rattus norvegicus; assay: Dose required to reduce the lowering of the arterial blood pressure caused by PAF by 50 %.; conditions: read-out: ID50 (the source's name)
Summary of the method: (§1)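 Male Sprague-Dawley rats (180–220 g) were anesthetized with pentobarbital (50 mg/kg ip), and blood pressure was recorded from the left carotid artery. Compound in saline (1 mL/kg) was given iv via a femoral vein 3 min before PAF (0.5 µg/kg iv). ID50 came from linear regression of one curve with ≥4 doses (15–85% inhibition), each point the mean of ≥2 experiments.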

[2] = organism: Oryctolagus cuniculus; assay: Concentration required to inhibit PAF-induced maximum aggregation by 50%
Summary of the method: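 Platelet-rich plasma was prepared by centrifuging blood at 250 g for 10 min at 4 °C, then diluted with platelet-poor plasma (3000g, 10 min) to 3.5 × 10^5 platelets/mm3. Aggregation was induced with C18-PAF (1.5 × 10^-8 M) and read in an aggregometer as maximum aggregation. IC50 came from linear regression of one curve with ≥4 points (15–85% inhibition), each point the mean of 1–3 experiments.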

[3] = tested on: Rattus norvegicus; assay: Dose required to reduce the lowering of the arterial blood pressure caused by PAF by 50 % in rats intravenously; conditions: iv, read-out: ID50 (the source's name); summary of the method: as §1
[4] = organism: Rattus norvegicus; assay: Effect of compound on myeloperoxidase activity was evaluated in rat
Summary of the method: (§2)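 Female Wistar rats (180–220 g) were fasted overnight and given 30 mg TNBS in 0.25 mL 50% ethanol intrarectally by cannula inserted 8 cm, under anesthesia. Compounds were dosed orally in 1% methylcellulose for 5 days before induction and 24 h after. Colons were removed at 48 h and blind-scored 0–10 for macroscopic damage. Diarrhea was analyzed by χ2, means by ANOVA, and scores by Mann–Whitney.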

[5] = organism: Rattus norvegicus; assay: Colonic weight was measured in rats; summary of the method: as §2
[6] = organism: Rattus norvegicus; assay: Damage to the colon observed after 48 hr after colitis induction in rats; summary of the method: as §2
[7] = organism: Rattus norvegicus; assay: % of rats exhibiting diarrhea; summary of the method: as §2
[8] = organism: Rattus norvegicus; assay: Effect of compound on LTB4 production was measured in rat; summary of the method: as §2

| IC50 [2] [nM] | SMILES | ED50 [1] [mg/kg] | other results |
| --- | --- | --- | --- |
| 5 | Cc1nc2cnccc2n1CC1CCN(C(=O)/C=C(\c2ccccc2)c2ccc(N)cc2)CC1 | 0.01 |  |
| 60 | C/C(=C\C(=O)N1CCC(Cn2c(C)nc3cnccc32)CC1)c1ccc(N)cc1 | 0.17 |  |
| 1200 | Cc1nc2cnccc2n1CC1CCN(C(=O)/C=C/c2ccc(N)cc2)CC1 | 1.23 |  |
| 1550 | Cc1nc2cnccc2n1CC1CCN(C(=O)NCc2ccc(N)cc2)CC1 | 2.42 |  |
| 430 | Cc1nc2cnccc2n1CC1CCN(C(=O)C(C)c2ccc(N)cc2)CC1 (stereo unspecified) | 1.47 |  |
| 740 | CCOC(=O)[C@H](Cc1ccc(N)cc1)NS(=O)(=O)c1ccc(Cn2c(C)nc3cnccc32)cc1 |  | ED50 [3]: 0.19 mg/kg |
| 1270 | Cc1nc2cnccc2n1CC1CCN(C(=O)CN(C)C(=O)c2ccc(N)cc2)CC1 |  |  |
| 19 | Cc1nc2cnccc2n1CC1CCN(C(=O)CC(C)(C)c2ccc(N)cc2)CC1 |  |  |
| 400 | CCOC[C@H](CC(C)C)N(Cc1ccc(/N=N\c2ccc(O)c(C(=O)O)c2)cc1)S(=O)(=O)c1ccc(Cn2c(C)nc3cnccc32)cc1 | 2.51 |  |
| 190 | Cc1nc2cnccc2n1CC1CCN(C(=O)/C=C(/c2ccccc2)c2cccc(N)c2)CC1 |  |  |
| 250 | CCOC(=O)N(CC(=O)N1CCC(Cn2c(C)nc3cnccc32)CC1)c1ccc(N)cc1 |  |  |
| 74 | CCOC(=O)C(CC(=O)N1CCC(Cn2c(C)nc3cnccc32)CC1)c1ccc(N)cc1 (stereo unspecified) | 0.56 |  |
| 610 | Cc1nc2cnccc2n1CC1CCN(C(=O)CN(CC(C)C)S(=O)(=O)c2ccc(N)cc2)CC1 |  | ED50 [3]: 0.029 mg/kg |
| 29 | Cc1nc2cnccc2n1CC1CCN(C(=O)CC(Nc2ccc(N)cc2)c2ccccc2)CC1 (stereo unspecified) | 0.11 |  |
| 7300 | Cc1nc2cnccc2n1CC1CCN(C(=O)/C=C(\c2ccccc2)c2ccc(/N=N\c3ccc(O)c(C(=O)O)c3)cc2)CC1 |  |  |
| > 200000 | O=C(O)CCNC(=O)c1ccc(/N=N/c2ccc(O)c(C(=O)O)c2)cc1 [BALSALAZIDE] |  |  |
| 300 | Cc1nc2cnccc2n1Cc1ccc(S(=O)(=O)N(C)c2cccc(N)c2)cc1 |  | ED50 [3]: 0.22 mg/kg |
| 32 | CCOC(=O)[C@H](Cc1ccc(N)cc1)NC(=O)N1CCC(Cn2c(C)nc3cnccc32)CC1 | 1.13 |  |
| 75 | Cc1nc2cnccc2n1CC1CCN(C(=O)CN(c2ccccc2)S(=O)(=O)c2ccc(N)cc2)CC1 |  |  |

| IC50 [2] [nM] | SMILES | ED50 [1] [mg/kg] | other results |
| --- | --- | --- | --- |
| 250 | Cc1nc2cnccc2n1Cc1ccc(S(=O)(=O)N(C)[C@@H](CC(C)C)C(=O)NCc2cccc(N)c2)cc1 |  | ED50 [3]: 0.28 mg/kg |
| > 200000 | O=C(O)c1cc(/N=N/c2ccc(S(=O)(=O)Nc3ccccn3)cc2)ccc1O [SULFASALAZINE] |  | Activity [4]: 683.3 U (g of tissue)-1; Colonic weight [5]: 154.4 mg/cm; Damage score [6]: 8 0-10; Animals [7]: 62.5% |
| 270 | CCOC(=O)NC(CC(=O)N1CCC(Cn2c(C)nc3cnccc32)CC1)c1ccc(N)cc1 (stereo unspecified) | 0.13 |  |
| 1600 | Cc1nc2cnccc2n1CC1CCN(C(=O)NC(C)c2ccc(N)cc2)CC1 (stereo unspecified) |  |  |
| 30 | CCOC(=O)[C@H](CC(C)C)N(C(=O)c1ccc(N)cc1)S(=O)(=O)c1ccc(Cn2c(C)nc3cnccc32)cc1 |  |  |
| 12 | CCOC(=O)[C@H](CC(C)C)N(Cc1ccc(N)cc1)S(=O)(=O)c1ccc(Cn2c(C)nc3cnccc32)cc1 |  |  |
| 1470 | CCOC(=O)[C@H](CC(C)C)N(C(=O)c1ccc(/N=N\c2ccc(O)c(C(=O)O)c2)cc1)S(=O)(=O)c1ccc(Cn2c(C)nc3cnccc32)cc1 | 0.47 |  |
| 4010 | Cc1nc2cnccc2n1CC1CCN(C(=O)CN(c2ccccc2)S(=O)(=O)c2ccc(/N=N\c3ccc(O)c(C(=O)O)c3)cc2)CC1 | 0.19 |  |
| 17 | CCOC(=O)[C@H](CC(C)C)N(Cc1cccc(N)c1)S(=O)(=O)c1ccc(Cn2c(C)nc3cnccc32)cc1 | 0.043 |  |
| 16 | CCOC[C@H](CC(C)C)N(Cc1ccc(N)cc1)S(=O)(=O)c1ccc(Cn2c(C)nc3cnccc32)cc1 |  |  |
| 120 | Cc1nc2cnccc2n1Cc1ccc(S(=O)(=O)N[C@@H](CC(C)C)C(=O)NCc2ccc(N)cc2)cc1 |  | ED50 [3]: 0.075 mg/kg |
| 8 | Cc1nc2cnccc2n1CC1CCN(C(=O)/C=C(/c2ccccc2)c2ccc(N)cc2)CC1 | 0.029 |  |
| 2200 | Cc1nc2cnccc2n1CC1CCN(C(=O)CC(NC(=O)c2ccc(N)cc2)c2ccccc2)CC1 (stereo unspecified) | 0.19 |  |
| 1600 | Cc1nc2cnccc2n1CC1CCN(C(=O)CC(C)(C)c2ccc(/N=N\c3ccc(O)c(C(=O)O)c3)cc2)CC1 | 0.11 |  |
| 4100 | Cc1nc2cnccc2n1CC1CCN(C(=O)/C=C(/c2ccccc2)c2ccc(/N=N\c3ccc(O)c(C(=O)O)c3)cc2)CC1 | 2.81 | Activity [4]: <445.9 U (g of tissue)-1; Production [8]: <4.5 ng (g of tissue)-1; Colonic weight [5]: <149.6 mg/cm; Damage score [6]: <7.5 0-10; Animals [7]: <25% |
| 1280 | CCOC[C@H](CC(C)C)N(C(=O)c1ccc(N)cc1)S(=O)(=O)c1ccc(Cn2c(C)nc3cnccc32)cc1 |  | ED50 [3]: 0.3 mg/kg |
| 490 | CCOC(=O)[C@H](CC(C)C)N(Cc1ccc(/N=N\c2ccc(O)c(C(=O)O)c2)cc1)S(=O)(=O)c1ccc(Cn2c(C)nc3cnccc32)cc1 | 1.31 |  |
| 11 | Cc1nc2cnccc2n1CC1CCN(C(=O)CC(C)c2ccc(N)cc2)CC1 (stereo unspecified) | 0.24 |  |
